The record followed here is ChEMBL document CHEMBL5712908, “A genome-wide RNAi screen reveals essential therapeutic targets of breast cancer stem cells” (2019).

Assay [1] relates to SUM-159-PT. Nature of the assay: Anticancer activity against human SUM159 cells assessed as decrease primary tumor sphere formation at 2 nM incubated for 72 hrs by Extreme limiting dilution analysis. The format is functional, cell-based. Put shortly: (§1)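 Cells given drug (2 nM when combined with other agents) for 72 h in adherent culture, then plated as single cells in ultra-low attachment 96-well plates in serum-free mammary epithelium basal medium at 25/10/5/3/2/1 cells per well (18–36 wells per condition). Wells holding ≥1 sphere at 10 days scored positive. Sphere-forming frequency by extreme limiting dilution analysis, pairwise chi-square, n = 4.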

Assay [2] concerns SUM149PT. Nature of the assay: Anticancer activity against human SUM149 cells assessed as decrease in ALDHbr cells at 2 nM by LSR2 cytometer analysis. The format is functional, cell-based. Put shortly:
(§2)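 Cells continuously exposed to drug for 72 h in adherent culture; single-cell suspensions stained with ALDEFLUOR kit and ALDH-high population measured by flow cytometry (LSR2) against a DEAB control. Residual ALDHbr proportion reported (n = 8), mean ± SD, Student's t-test.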

Assay [3] concerns SUM149PT. Description: Anticancer activity against human SUM149 cells assessed as decrease primary tumor sphere formation at 2 nM incubated for 72 hrs by Extreme limiting dilution analysis. The format is functional, cell-based. Put shortly: as §1
Assay [4] relates to SUM-159-PT. Description: Anticancer activity against human SUM159 cells assessed as decrease in ALDHbr cells at 2 nM by LSR2 cytometer analysis. It counts as functional, cell-based. The essentials:
as §2

Assay [5] concerns Breast cancer cell line. Nature of the assay: Antitumor activity against human CRCM494 negative breast cancer cells orthotopically xenografted in NSG mouse model of PDX assessed as reduction in tumor volume at 3 mg/kg, ip daily for 14 days. The format is functional, organism-based. Particulars: time 14.0 day. Put shortly: (§3)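 Chemo-naïve triple-negative PDX cells injected at 100,000 per fat pad, two fat pads per NSG mouse. At ~80 mm³ tumours, mice received i.p. 3 mg/kg daily for 14 days or 50 mg/kg 5 of 7 days for 2 weeks; placebo was DMSO/HPCD 10% (1:9). Five mice (10 tumours) per group. Tumour growth monitored; after 2 weeks tumours dissociated, mouse cells excluded via anti-H2Kd, ALDHbr measured by ALDEFLUOR flow cytometry and normalised to vehicle.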
In general terms: A xenograft is tissue or cells of one species grown in another, often human tumour cells in immunodeficient mice.

The subject of assay [6] is Breast cancer cell line. Nature of the assay: Antitumor activity against human reimplanted CRCM404 negative breast cancer cells orthotopically xenografted in NSG mouse model of PDX assessed as reduction tumor volume at 3 mg/kg, ip daily for 14 days by limiting dilation analysis. The format is functional, organism-based. Particulars: time 14.0 day. The essentials:
(§4)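 After 2 weeks of i.p. treatment (3 mg/kg daily or 50 mg/kg 5 of 7 days), dissociated PDX tumour cells reimplanted into secondary NSG mice at 50, 500 or 5,000 cells. A mouse counted as tumour-bearing once a tumour reached 10 mm. bCSC frequency per 10,000 cells estimated by ELDA; pairwise chi-square test.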

The nature of assay [7]: Antitumor activity against human S68 cells assessed as K-score by measuring ALDHbr cells by LSR2 cytometer. It counts as functional. Put shortly:
(§5)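 Cell lines exposed for 72 h in adherent culture to a range of concentrations centred on the MTS-derived IC50. ALDHbr proportion measured by ALDEFLUOR flow cytometry (LSR2). K-score is the linear regression coefficient, on log10-transformed doses, between the untreated condition and the dose predicted to give a 50% decrease or increase in ALDHbr proportion versus control.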

Assay [8] has as its system Breast cancer cell line. Nature of the assay: Antitumor activity against human reimplanted CRCM494 negative breast cancer cells orthotopically xenografted in NSG mouse model of PDX assessed as reduction tumor volume at 3 mg/kg, ip daily for 14 days by limiting dilation analysis. Particulars: time 14.0 day. The format is functional, organism-based. The essentials: as §4

Assay [9] deals with SUM-159-PT. Nature of the assay: Synergistic anticancer activity against human SUM159 cells assessed as decrease in primary tumor sphere formation at 62 nM incubated for 72 hrs in presence of JQ1 by Extreme limiting dilution analysis. The format is functional. Put shortly:
(§6)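 72 h adherent pretreatment (Sal/JQ1 62 nM/62 nM; docetaxel added at 2 nM where used), then single cells plated in ultra-low attachment 96-well plates in serum-free mammary epithelium basal medium at 25/10/5/3/2/1 cells/well (18–36 wells/condition). Wells with ≥1 sphere after 10 days scored positive; sphere-forming frequency by ELDA. Secondary spheres from dissociated primary spheres. n = 4; pairwise chi-square.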

Assay [10] in a line: Antitumor activity against human BrCa-MZ-01 cells assessed as K-score by measuring ALDHbr cells by LSR2 cytometer. The format is functional. Put shortly: as §5
For assay [11], the system named is SUM-159-PT. Description: Anticancer activity against human SUM159 cells expressing BFP assessed as reduction in ALDHbr cell at 5 to 500 nM by LSR2 cytometer analysis. It counts as functional, cell-based. Particulars: dose 5-500 nM.
The subject of assay [12] is SUM-159-PT. Description: Anticancer activity against human SUM159 cells assessed as effect on RFP+/BFP+ cell ratio upto 5 uM after 72 hrs by […]. The format is functional, cell-based.
The subject of assay [13] is SUM-159-PT. Nature of the assay: Synergistic anticancer activity against human SUM159 cells expressing BFP assessed as reduction in ALDHbr cell 50 nM in presence of JQ1 by LSR2 cytometer analysis. It counts as functional.
Assay [14] deals with Breast cancer cell line. Description: Antitumor activity against human CRCM404 negative breast cancer cells orthotopically xenografted in NSG mouse model of PDX assessed as reduction ALDHbr cells at 3 mg/kg, ip daily for 14 days by LSR2 cytometer analysis. The format is functional, organism-based. Particulars: time 14.0 day. The essentials:
as §3

Assay [15] deals with MDA-MB-436. Description: Antitumor activity against human MDA-MB-436 cells assessed as K-score by measuring ALDHbr cells by LSR2 cytometer. The format is functional. Put shortly:
as §5

The subject of assay [16] is Breast cancer cell line. Nature of the assay: Antitumor activity against human CRCM434 negative breast cancer cells orthotopically xenografted in NSG mouse model of PDX assessed as reduction in tumor volume at 3 mg/kg, ip daily for 14 days. It counts as functional, organism-based. The conditions noted are these: time 14.0 day. Put shortly: as §3
The subject of assay [17] is SUM-159-PT. Nature of the assay: Induction of apoptosis in human SUM159 cells expressing ALDHbr upto 5 uM incubated for 72 hrs by ALDEFLUOR/YO-PRO-3/ Hoechst 33342 staining based high content imaging microscopic analysis. The format is functional, cell-based. Put shortly:
(§7)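 SUM159 at 3,000 cells/well on collagen plates, dosed at 6, 24 and 48 h post-seeding; 0.1% DMSO negative control, cisplatin positive control. At 72 h stained 30 min at 37°C with ALDEFLUOR, YO-PRO-3 and Hoechst 33342, then imaged ice-cold. YO-PRO-3-positive nuclei (above untreated signal) counted over total cells, per ALDHbr/ALDH- subpopulation; n = 6.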

The subject of assay [18] is SUM-159-PT. Nature of the assay: Anticancer activity against human SUM159 cells assessed as decrease in primary tumor sphere formation incubated for 72 hrs by Extreme limiting dilution analysis. The format is functional, cell-based. The essentials:
(§8)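 Cells drug-treated in adherent culture for 72 h, then plated as single cells in ultra-low attachment 96-well plates in serum-free mammary epithelium basal medium. Plating at 25/10/5/3/2/1 cells per well, 18–36 wells per condition. Wells with ≥1 sphere after 10 days scored positive. Secondary spheres were made by dissociating primary spheres. Frequency by ELDA; n = 4; pairwise chi-square test.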

For assay [19], the system named is Breast cancer cell line. Nature of the assay: Antitumor activity against human reimplanted CRCM434 negative breast cancer cells orthotopically xenografted in NSG mouse model of PDX assessed as reduction tumor volume at 3 mg/kg, ip daily for 14 days by limiting dilation analysis. It counts as functional, organism-based. Particulars: time 14.0 day. The essentials:
as §4

The test system of assay [20] is Breast cancer cell line. Description: Antitumor activity against human CRCM404 negative breast cancer cells orthotopically xenografted in NSG mouse model of PDX assessed as reduction in tumor volume at 3 mg/kg, ip daily for 14 days. The conditions noted are these: time 14.0 day. It counts as functional, organism-based. Put shortly:
as §3

In assay [21] the test system is SUM149PT. Description: Antitumor activity against human SUM149 cells assessed as K-score by measuring ALDHbr cells by LSR2 cytometer. It counts as functional. The essentials:
as §5

In assay [22] the test system is Breast cancer cell line. Description: Synergistic antitumor activity against human CRCM434 negative breast cancer cells orthotopically xenografted in NSG mouse model of PDX assessed as reduction ALDHbr cells at 3 mg/kg, ip daily for 14 days cotreated with JQ1 by LSR2 cytometer analysis. It counts as functional. The conditions noted are these: time 14 day.
Assay [23] concerns Breast cancer cell line. Nature of the assay: Antitumor activity against human CRCM494 negative breast cancer cells orthotopically xenografted in NSG mouse model of PDX assessed as reduction ALDHbr cells at 3 mg/kg, ip daily for 14 days by LSR2 cytometer analysis. The format is functional, organism-based. The conditions noted are these: time 14.0 day. The essentials: as §3
The subject of assay [24] is SUM-159-PT. Nature of the assay: Antitumor activity against human SUM159 cells assessed as K-score by measuring ALDHbr cells by LSR2 cytometer. The format is functional. Put shortly: as §5
Assay [25] relates to SUM-159-PT. Description: Anticancer activity against human SUM159 cells expressing BFP assessed as reduction in ALDHbr cell at 50 nM by LSR2 cytometer analysis. The format is functional.
The subject of assay [26] is Breast cancer cell line. Description: Antitumor activity against human CRCM434 negative breast cancer cells orthotopically xenografted in NSG mouse model of PDX assessed as reduction ALDHbr cells at 3 mg/kg, ip daily for 14 days by LSR2 cytometer analysis. The format is functional, organism-based. Particulars: time 14.0 day. Put shortly:
as §3

In assay [27] the test system is Breast cancer cell line. Description: Synergistic antitumor activity against human CRCM494 negative breast cancer cells orthotopically xenografted in NSG mouse model of PDX assessed as reduction ALDHbr cells at 3 mg/kg, ip daily for 14 days cotreated with JQ1 by LSR2 cytometer analysis. It counts as functional. The conditions noted are these: time 14 day.
In assay [28] the test system is SUM-159-PT. Nature of the assay: Synergistic anticancer activity against human SUM159 cells assessed as decrease in secondary tumor sphere formation at 62 nM incubated for 72 hrs in presence of JQ1 by Extreme limiting dilution analysis. The format is functional. Put shortly:
as §6

The test system of assay [29] is Breast cancer cell line. Nature of the assay: Synergistic antitumor activity against human CRCM404 negative breast cancer cells orthotopically xenografted in NSG mouse model of PDX assessed as reduction ALDHbr cells at 3 mg/kg, ip daily for 14 days cotreated with JQ1 by LSR2 cytometer analysis. It counts as functional. Particulars: time 14 day.
In assay [30] the test system is SUM-159-PT. Description: Induction of apoptosis in human SUM159 cells expressing ALDH upto 5 uM incubated for 72 hrs by ALDEFLUOR/YO-PRO-3/ Hoechst 33342 staining based high content imaging microscopic analysis. It counts as functional, cell-based. Put shortly: as §7
Assay [31] has as its system SUM-159-PT. Nature of the assay: Anticancer activity against human SUM159 cells assessed as decrease in secondary tumor sphere formation incubated for 72 hrs by Extreme limiting dilution analysis. It counts as functional, cell-based. The essentials: as §8

Calls of active or inactive are those of the source. The rule behind the calls is not given here.

`CC(=O)O[C@@]12CO[C@@H]1C[C@H](O)[C@@]1(C)C(=O)[C@H](O)C3=C(C)[C@@H](OC(=O)[C@H](O)[C@@H](NC(=O)OC(C)(C)C)c4ccccc4)C[C@@](O)([C@@H](OC(=O)c4ccccc4)[C@H]21)C3(C)C`: the result in assay [1], in assay [2], in assay [3] and in assay [4] was inactive.
In the case of `CC[C@@H](C(=O)[C@@H](C)[C@@H](O)[C@H](C)[C@@H]1O[C@@H]([C@@H](CC)C(=O)O)CC[C@@H]1C)[C@H]1O[C@]2(C=C[C@@H](O)[C@]3(CC[C@@](C)([C@H]4CC[C@](O)(CC)[C@H](C)O4)O3)O2)[C@H](C)C[C@@H]1C` [SALINOMYCIN], the result in assay [5], in assay [12], in [16] and in assay [20] was inactive. For the same compound, the result in [6], in assay [8], in [11], in assay [14], in [17] and in assay [18] was Active. The result in assay [19], in assay [23], in assay [26], in assay [30] and in assay [31] was Active. Also, the Activity is recorded as -0.19 in assay [7]; -0.07 in assay [10]; -0.12 in assay [15]; -0.06 in assay [21]; -0.14 in [24]. Also, the “fold change (FC)” value came to 2.4 in [9]; 4 in assay [13]; 2 in assay [22]; 2 in assay [25]; 2 in assay [27]; 5.4 in assay [28]. For the same compound, in assay [29], the “fold change (FC)” value amounted to 2.
